# The list is not random: actives were taken first. Their share in the collection is about 5.2%.
# M1 antag: M1 muscarinic receptor (rat) antagonism; AID 628; CHO-M1 cells, Fluo-4 calcium, ACh EC80 antagonist mode; stronger effect = lower value; P08482; B-score at 10 µM; hit rate 3.4% among 64,000;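 active = calcium fluorescence response, raw or row-and-column corrected B-score, differing from the plate sample mean either way at a set confidence level, mostly lower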
# Target sequence (P08482 whole entry, looked up): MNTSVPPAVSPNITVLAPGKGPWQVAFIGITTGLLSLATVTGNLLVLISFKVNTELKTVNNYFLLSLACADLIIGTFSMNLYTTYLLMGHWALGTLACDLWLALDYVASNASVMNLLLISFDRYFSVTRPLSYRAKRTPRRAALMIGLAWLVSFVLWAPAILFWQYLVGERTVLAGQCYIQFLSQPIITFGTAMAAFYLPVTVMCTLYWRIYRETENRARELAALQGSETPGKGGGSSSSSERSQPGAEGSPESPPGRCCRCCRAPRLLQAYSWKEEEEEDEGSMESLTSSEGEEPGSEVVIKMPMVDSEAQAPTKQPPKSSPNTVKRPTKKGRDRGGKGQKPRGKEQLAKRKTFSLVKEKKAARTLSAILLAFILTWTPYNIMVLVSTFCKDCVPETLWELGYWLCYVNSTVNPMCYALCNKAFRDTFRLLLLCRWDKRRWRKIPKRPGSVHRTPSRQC
# WNV protease inh: inhibitors of West Nile virus NS2B-NS3 protease. WNV NS2B-NS3 protease, fluorogenic substrate Ex360/Em465; stronger effect = lower value. z-score (no concentration beside the values). hit rate 0.18% among 65,000; in the data active = z-score below about -3
# E coli WT exp: growth inhibitors of E. coli BW25113 wild type; OD600 absorbance; growth inhibition, % at 100 µM; hit rate 0.15% among 98,000; AID 710;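 active = growth inhibition above about 50% at one test dose, limit read from the data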;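 note: growth measured after 20 h incubation at 37 °C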
# M1 agonist: agonists of M1 muscarinic receptor. CHO-M1 cells, Fluo-4 calcium fluorescence, agonist mode; stronger effect = higher value. B-score at 10 µM. hit rate 3% among 64,000;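 active = fluorescence rise, raw or as B-score row- and column-corrected plate score, outside the 99.7% band of its plate's samples, either direction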
# AP complement: alternative pathway complement inhibition, orthogonal assay; inhibition, % at 5 µM; Human serum alternative complement pathway, LPS-coated ELISA, C3 deposition; tested in compound mixtures; hit rate 0.08% among 62,000; AID 1235;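 active = inhibition above 30% in each of the two pooled mixtures holding the compound, so the lower value exceeds 30%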;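 note: 0% = serum in Mg-EGTA without compound and 100% = EDTA serum blank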
#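 Test system – human serum alternative complement pathway, C3 deposition on LPS-coated wells · Buffer or medium – diluted human serum in Mg2+-EGTA GVB++ · Compound dosing – 5 µM each compound, pools of ten, 50 µM per pool · Schedule – 1 h serum-compound exposure at 37 °C · Measured by – Anti-C3 ELISA, OD 450 nm · Read-out basis – percent inhibition of C3 deposition onto LPS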
# tolC growth inh: blocks growth of E. coli BW25113 tolC mutant; OD615; growth inhibition, % at 10 µM (by protocol); hit rate 2.2% among 65,000;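 active = growth inhibition at or above a cutoff equal to the mean over every tested compound plus 3 SD, cut at about 60% in these data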;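 note: growth measured after 20 h incubation at 37 °C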
#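 Doses: one dose of 10 µM final / Material: E. coli BW25113 ΔtolC::kan, tolC deletion mutant strain / Buffer or medium: LB with kanamycin 50 µg/mL / Evaluation: percent growth inhibition / Detection: optical density read at 615 nm / Incubation: 37 °C, 20 h exposure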
# Active calls of the source: *; nt = no result shown.
SMILES,M1 antag,WNV protease inh,E coli WT exp,M1 agonist,AP complement,tolC growth inh
CC(C)n1c(-c2cccnc2)nc2cnccc21,0.0044,-9.4*,-3,1.1,7,-24
COc1cc(/C=N/NC(=O)CCc2c(C)n[nH]c2C)ccc1O,nt,nt,-5,nt,nt,nt
COc1ccc(C(=O)Nc2ccc(S(=O)(=O)Nc3nccnc3OC)cc2)cc1OC,-19*,0.19,-5,25*,-2,-9
CC1CCCCC1n1c(=S)[nH]c2ccccc2c1=O (stereo not given),-0.54,-0.45,-2,0.034,14,100*
Cc1oc2cc3c(C(=O)OCCN(C)C)c(C)oc3cc2c1C(=O)OCCN(C)C,0.5,-0.45,nt,0.86,6,-10
CC(=O)c1c(C)n([O-])c2cc(C)ccc2[n+]1=O,-0.1,-1.2,46,-0.76,4,91*
Cc1noc(/C=C/N(C)C)c1S(=O)(=O)N1CCc2ccccc21,1.3*,-0.11,-4,1.2,15,6
CCOc1cc(-c2cc(-c3ccc(C)cc3)nc(N)c2C#N)ccc1O,nt,nt,2,nt,nt,nt
Cn1c(=O)c(C(=S)NC(=O)C2CC2)c(N)n(Cc2ccccc2)c1=O,-0.24,0.64,-1,-0.21,8,86*
CC(C)(C)c1ccc(-c2nnc3sc(-c4ccncc4)nn23)cc1,8.9*,-0.05,2,-0.62,nt,8
Cc1cc(Cl)c(OCCCNCc2ccccc2)c(Br)c1,nt,nt,57*,nt,nt,nt
CCn1cc(Br)c(C(=O)Nc2ccc(OC)cc2)n1,-0.39,-0.55,16,0.051,14,5
Clc1ccc(Cc2nc(-c3cccnc3)no2)cc1,nt,nt,-4,nt,nt,nt
Cn1c(=O)n(CCCOc2ccc(Cl)cc2)c2ccccc21,-0.86,1.5,9,-0.098,3,62*
OCCNCCCOc1ccc(Cl)cc1Br,nt,nt,17,nt,nt,nt
O=C(c1cccc(F)c1)N1CCN(C(=O)c2cc(-c3ccc(Cl)cc3Cl)on2)CC1,-0.84,1.3,-14,0.96,-1,64*
COc1ccccc1N1CCN(C(=O)c2ccc(NC(C)=O)cc2)CC1,-0.11,-0.94,2,0.22,10,-12
O=C(Nc1nnc(-c2cccs2)o1)c1cccc(C(F)(F)F)c1,-0.74,0.16,57*,2.8,-2,100*
COc1ccc(NC(=O)c2ccco2)cc1NC(=O)c1ccc(Br)o1,-0.062,0.2,-12,8.9*,-4,-18
Cc1ccc(S(=O)(=O)n2nc(-c3ccco3)nc2SCc2ccccc2)cc1,-1.2,0.08,-14,2.2*,nt,11
Clc1cccc(CSc2nnc(-c3ccccn3)n2Cc2ccco2)c1,-0.71,0.08,-6,0.53,-1,100*
CCN(CCCNC(=O)C1CCCN(S(=O)(=O)c2cnc[nH]2)C1)c1ccccc1 (stereo not given),-0.078,-0.55,3,1.3,14,1
CC(C)N(C(=O)C1CC(=O)OC12CCCCC2)C(C)C (stereo not given),0.02,-0.77,3,0.064,9,-7
COc1ccccc1C1Nc2cccc3cccc(c23)N1,nt,nt,3,nt,nt,nt
CCOC(=O)CC(NC(=O)c1ccco1)c1ccccc1Cl (stereo not given),0.034,1.4,-1,-0.65,7,9
SMILES,M1 antag,WNV protease inh,E coli WT exp,M1 agonist,AP complement,tolC growth inh
CCOC(=O)NC(=O)CSc1nc(C)cc(C(F)(F)F)c1C#N,-1.1,-0.94,7,1.5,33*,-10
COc1ccc(OC)c(CNc2nc3ccccc3n2CCN2CCCCC2)c1,nt,0.16,13,nt,9,28
CCN(CC)S(=O)(=O)c1cccc(-c2nnc(SCC(=O)c3cc(C)n(C4CC4)c3C)o2)c1,-0.61,0.42,nt,3.2*,12,16
COCCCN1C(=O)c2[nH]nc(-c3ccccc3O)c2C1c1ccc(Cl)cc1 (stereo not given),nt,0.9,4,nt,5,64*
N#CC1=C2SCN(c3ccccc3)CN2C(=O)CC1c1c(Cl)cccc1Cl (stereo not given),-0.073,-1.1,5,0.54,21,9
CCCNc1nc2c(c(=O)[nH]c(=O)n2C)n1CCC(C)C,1.5,-0.59,-6,0.2,25,-21
O=C(CCCN1C(=O)c2ccccc2C1=O)N1CCc2ccccc2C1,nt,nt,-3,nt,nt,nt
Cc1ccsc1C(=O)Nc1nnc(-c2ccco2)o1,0.85,-0.16,85*,-0.36,14,98*
O/N=C1/CCc2nonc2/C1=N/O,-0.51,-0.23,52*,0.5,-2,0
OC1(c2cccc(C(F)(F)F)c2)CCN(c2ncnc3c2[nH]c2ccc(F)cc23)CC1,0.23,-1.2,-9,0.34,17,100*
CC1=C(C(=O)OC(C)C)C(c2ccccn2)n2ncnc2N1 (stereo not given),0.53,0.12,-3,0.52,1,-11
c1ccc(-c2nc(N3CCCCCC3)nc(-n3ccnc3)n2)cc1,-0.0079,0.51,3,0.18,16,98*
Cc1ccc2c(CSc3nc4ccccc4c(=O)n3CCCO)cc(=O)oc2c1,-0.19,0.44,nt,10*,5,25
CC1Oc2ccccc2N(Cc2ccccc2Cl)C1=O (stereo not given),0.00089,-0.57,-9,0.76,13,61*
O=c1oc2c(CN3CCCCCC3)c(O)ccc2cc1-c1nc2ccccc2[nH]1,-17*,2.7,nt,248*,8,29
CC1CCCCN1Cc1nc2c(c(=O)n(C)c(=O)n2C)n1CCCc1ccccc1 (stereo not given),-0.93,-0.1,nt,-0.37,nt,nt
O=c1[nH]c(CN2CCCCC2)nc2c1C1(CCCC1)Cc1ccccc1-2,0.075,0.02,nt,-0.31,18,12
Cn1nc(C(F)(F)F)c(/C=N/OC(=O)c2ccccc2Cl)c1SCc1ccccc1Cl,nt,nt,-3,nt,nt,nt
C(=C\c1ccccc1)/CSc1nnc(-c2cccnc2)o1,0.32,0.16,5,0.0069,16,13
O=C1c2[nH]nc(-c3ccccc3O)c2C(c2ccccc2F)N1Cc1ccco1 (stereo not given),-0.024,0.29,6,-0.34,7,100*
Cc1ccccc1NC(=O)C1CCCN1C(=O)NC1CCCCC1 (stereo not given),0.014,-0.14,-3,0.026,1,-6
Oc1ccccc1-c1cc(-c2ccc3c(c2)OCCO3)n[nH]1,0.38,-1.4,24,-0.021,16,99*
c1ccc(CCc2nc(-c3cccnc3)no2)cc1,-0.2,1.6,9,-0.5,12,-5
CCOC(=O)N1CCN(C2OC(=O)c3ccccc32)CC1 (stereo not given),-2*,-0.7,3,32*,nt,2
CCc1nc(N(CC)CC)c2oc3ccccc3c2n1,-0.28,0.08,10,-0.093,8,34

# High-throughput results (PubChem)
